Counter-ions that a name gives are not always drawn. Active and inactive are the calls of the source. No cut-off for these calls is given here.
Legend:
[1] = species: Homo sapiens; test: Inhibition of alpha-tubulin polymerization in human HCC1428 cells at 6 to 10 uM after 24 hrs by confocal microscopic method; type: cell-based
Outline: (§1)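 HCC1428 cells grown on glass coverslips and treated 24 h; 1 µM vincristine and DMSO as controls. Fixed in cold methanol/acetone (1:1) 5 min, then blocked 20 min in 3% goat serum with 0.1% Triton X-100. Stained with mouse anti-α-tubulin and a FITC secondary, DAPI 4 µg/mL 15 min. Imaged by confocal microscopy; three independent experiments.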

[2] = tested on: HT-29; test: Antiproliferative activity against human HT-29 cells after 48 hrs by MTT assay; type: functional, cell-based; details: HT-29, 48 h
[3] = tested on: K562; test: Antiproliferative activity against human K562 cells after 48 hrs by MTT assay; type: functional, cell-based; details: K562, 48 h
[4] = tested on: HeLa; test: Antiproliferative activity against human HeLa cells after 48 hrs by MTT assay; type: functional, cell-based
[5] = tested on: PC-3; test: Antiproliferative activity against paclitaxel-resistant human PC3 cells after 48 hrs by MTT assay; type: functional, cell-based; details: PC-3, 48 h
[6] = species: Homo sapiens; test: Inhibition of alpha-tubulin polymerization in human HCC1428 cells at 3 uM after 24 hrs by confocal microscopic method; type: cell-based; outline: as §1
[7] = Antiproliferative activity against human HCC1428 cells after 48 hrs by MTT assay; type: functional, cell-based; details: HCC1428, 48 h
[8] = species: Homo sapiens; test: Inhibition of alpha-tubulin polymerization in human HCC1428 cells at 1 uM after 24 hrs by confocal microscopic method; type: cell-based; outline: as §1
[9] = species: Bos taurus; test: Inhibition of bovine brain tubulin polymerization at 5 uM measured every 1 min for 1 hr by spectrophotometric method
Outline: (§2)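 Bovine brain tubulin (>97% pure) in G-PEM buffer (80 mM PIPES, 0.5 mM EGTA, 1.0 mM GTP, pH 6.9) with 0.1% DMSO, set up at 4 °C with or without compound, using a commercial HTS kit. Vincristine and taxol at 5 µM as controls. Polymerization followed by A340 every 1 min for 1 h at 37 °C.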

[10] = Cell cycle arrest in human HCC1428 cells assessed as accumulation at G1 phase at 1 uM after 24 hrs by propidium iodide staining based flow cytometry (reference value: 62.61%); type: functional
[11] = Cell cycle arrest in human HCC1428 cells assessed as accumulation at S phase at 1 uM after 24 hrs by propidium iodide staining based flow cytometry (reference value: 24.46%); type: functional
[12] = tested on: HCC1428; test: Antiproliferative activity against human HCC1428 cells at 1 uM […] by RTCA; type: functional, cell-based
Outline: (§3)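 Real-time impedance (xCELLigence RTCA DP) monitoring of HCC1428 cells plated at 2000 cells/well in E-plate 16. Cells kept in RPMI-1640 with 2% FBS at 37 °C, 5% CO2 throughout. Growth curves recorded over 84 h of compound exposure. Representative of three independent experiments.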

[13] = Cell cycle arrest in human HCC1428 cells assessed as accumulation at G2/M phase at 1 uM after 24 hrs by propidium iodide staining based flow cytometry (reference value: […]%); type: functional
[14] = Cell cycle arrest in human HCC1428 cells assessed as accumulation at S phase at 6 uM after 24 hrs by propidium iodide staining based flow cytometry (reference value: 24.46%); type: functional
[15] = species: Homo sapiens; test: Inhibition of alpha-tubulin polymerization in human HCC1428 cells at 3 to 6 uM after 24 hrs by confocal microscopic method; type: cell-based; outline: as §1
[16] = Cell cycle arrest in human HCC1428 cells assessed as accumulation at S phase at 3 uM after 24 hrs by propidium iodide staining based flow cytometry (reference value: 24.46%); type: functional
[17] = tested on: HCC1428; test: Cell cycle arrest in human HCC1428 cells assessed as accumulation at G2/M phase after 24 hrs by propidium iodide staining based flow cytometry; type: functional
[18] = species: Bos taurus; test: Inhibition of bovine brain tubulin polymerization at 5 to 10 uM measured every 1 min for 1 hr by spectrophotometric method; outline: as §2
[19] = Cell cycle arrest in human HCC1428 cells assessed as accumulation at G2/M phase at 3 uM after 24 hrs by propidium iodide staining based flow cytometry (reference value: […]%); type: functional
[20] = Cell cycle arrest in human HCC1428 cells assessed as accumulation at G1 phase at 6 uM after 24 hrs by propidium iodide staining based flow cytometry (reference value: 62.61%); type: functional
[21] = Cell cycle arrest in human HCC1428 cells assessed as accumulation at G2/M phase at 6 uM after 24 hrs by propidium iodide staining based flow cytometry (reference value: […]%); type: functional
[22] = Cell cycle arrest in human HCC1428 cells assessed as accumulation at G1 phase at 3 uM after 24 hrs by propidium iodide staining based flow cytometry (reference value: 62.61%); type: functional
[23] = tested on: HCC1428; test: Antiproliferative activity against human HCC1428 cells at 2 to 4 uM […] by RTCA; type: functional, cell-based; outline: as §3

Compound | IC50 [2] | IC50 [3] | IC50 [4] | IC50 [7] | further results
CC[C@]1(O)C[C@H]2CN(CCc3c([nH]c4ccccc34)[C@@](C(=O)OC)(c3cc4c(cc3OC)N(C=O)[C@H]3[C@@](O)(C(=O)OC)[C@H](OC(C)=O)[C@]5(CC)C=CCN6CC[C@]43[C@@H]65)C2)C1 [VINCRISTINE] |  |  |  |  | inhibition [8]: Active; inhibition [9]: Active; Activity [10]: 4.15%; Activity [11]: 6.96%; Activity [12]: Active; Activity [13]: 88.89%
Oc1cc2ccc1Oc1cccc(c1)CCc1ccc(O)c(c1)Oc1ccc(cc1)CC2 | 12.7 µM | 15.7 µM | 18.9 µM | 22.4 µM | 
Oc1ccc2c(c1)CCc1ccc(O)c(c1)Oc1ccc(cc1O)CCc1cccc(O)c1O2 | 15.9 µM | 25.3 µM | 26.8 µM | 22 µM | 
Oc1ccc2cc1Oc1ccc(cc1)CCc1cccc(O)c1Oc1ccccc1CC2 | 12.4 µM | 21.6 µM | 21.5 µM | 19 µM | 
Oc1ccc2cc1Oc1ccc(cc1)CCc1cccc(O)c1Oc1ccc(cc1O)CC2 | 17 µM | 24.9 µM | 27.4 µM | 19.5 µM | 
Oc1ccc2cc1Oc1ccc(cc1)CCc1cc(O)c(c(O)c1)Oc1cccc(c1)CC2 | 20.1 µM | 29.9 µM | 28.3 µM | 25.2 µM | 
Oc1ccc2cc1Oc1ccc(cc1)CCc1ccc(O)c(c1)Oc1ccc(cc1O)CC2 | 14.8 µM | 15.6 µM | 29.4 µM | 20.1 µM | 
CC(=O)O[C@H]1C(=O)[C@@]2(C)[C@H]([C@H](OC(=O)c3ccccc3)[C@]3(O)C[C@H](OC(=O)[C@H](O)[C@@H](NC(=O)c4ccccc4)c4ccccc4)C(C)=C1C3(C)C)[C@]1(OC(C)=O)CO[C@@H]1C[C@@H]2O |  |  |  |  | inhibition [9]: inactive
Oc1cc2ccc1Oc1ccc(cc1)CCc1cccc(O)c1Oc1cccc(c1)CC2 | 11.6 µM | 6.06 µM | 15.8 µM | 7.69 µM | 
Oc1ccc2cc1Oc1cccc(c1)CCc1ccc(O)c(c1)Oc1ccc(cc1O)CC2 | 12.4 µM | 10.9 µM | 19.5 µM | 19.5 µM | 

Continued by falling IC50 [2], values first:

IC50 [2] | IC50 [3] | IC50 [4] | Compound | IC50 [7] | further results
11.5 µM | 10.2 µM | 22.7 µM | Oc1ccc2cc1Oc1ccc(cc1)CCc1ccc(O)c(c1)Oc1ccc(cc1)CC2 | 15.3 µM | 
9.6 µM | 19.2 µM | 21.9 µM | Oc1ccc2cc1Oc1ccc(cc1)/C=C\c1cccc(O)c1Oc1ccccc1CC2 | 17.1 µM | 
7.98 µM | 7.02 µM | 11.7 µM | Oc1ccc2cc1Oc1ccc(cc1)CCc1ccc(O)c(c1)Oc1cccc(c1)CC2 | 10.7 µM | inhibition [1]: Active; IC50 [5]: 13.4 µM; inhibition [6]: inactive
7.98 µM | 14.1 µM | 15.9 µM | Oc1ccc2c(c1)CCc1ccc(O)c(c1)Oc1ccc(cc1)CCc1cccc(O)c1O2 | 10.8 µM | 
7.57 µM | 8.52 µM | 10.5 µM | Oc1ccc2cc1Oc1ccc(cc1)CCc1cccc(O)c1Oc1ccc(cc1)CC2 | 9.25 µM | IC50 [5]: 10.9 µM
7.51 µM | 6.16 µM | 10.4 µM | Oc1cc2c(cc1O)Oc1c(O)cccc1CCc1ccc(cc1)Oc1cc(ccc1O)CC2 | 8.46 µM | IC50 [5]: 7.7 µM
1.98 µM | 1.74 µM | 2.61 µM | COc1cccc2c1Oc1cc(O)c(O)cc1CCc1ccc(O)c(c1)Oc1ccc(cc1)CC2 | 1.51 µM | Activity [14]: 11.12%; inhibition [15]: Active; Activity [16]: 23.66%; Activity [17]: Dose-dependent effect; inhibition [18]: Active; IC50 [5]: 5.51 µM; Activity [19]: 37.7%; Activity [20]: 3.54%; Activity [21]: 85.34%; Activity [22]: 38.6%; Activity [23]: Active
1.76 µM | 0.57 µM | 1.23 µM | COc1cccc2c1C(=O)c1c(O)c3c(c(O)c1C2=O)C[C@@](O)(C(=O)CO)C[C@@H]3O[C@H]1C[C@H](N)[C@H](O)[C@H](C)O1 [DOXORUBICIN HYDROCHLORIDE] | 1.77 µM | IC50 [5]: 16.9 µM

— ChEMBL document CHEMBL4007433, “Design, synthesis, biological evaluation and molecular modeling study of novel macrocyclic bisbibenzyl analogues as antitubulin agents” (Eur J Med Chem, 2017)
